Assay results as given in ChEMBL document CHEMBL4376814, “Novel cyclin-dependent kinase 9 (CDK9) inhibitor with suppression of cancer stemness activity against non-small-cell lung cancer” (Eur J Med Chem, 2019).
The source made the active and inactive calls. The rule behind the calls is not given here.

Tests used:
[1] = target: Calcium/calmodulin-dependent protein kinase type 1D (Homo sapiens) (UniProt Q8IU85); assay: Inhibition of recombinant full-length human CaMK1delta at 1 uM using calmodulin as substrate measured after 40 mins in presence of [gamma33P]ATP by scintillation counting method relative to control
[2] = target: Serine/threonine-protein kinase PLK1 (Homo sapiens) (UniProt P53350); assay: Inhibition of full length human PLK1 at 1 uM using casein as substrate measured after 40 mins in presence of [gamma33P]ATP by scintillation counting method
Homo sapiens [3] = species on record: Homo sapiens; assay: Inhibition of recombinant human Plk4 S34T mutant (1 to 273 residues) at 1 uM using casein as substrate measured after 120 mins in presence of [gamma33P]ATP by scintillation counting method relative to control
A549 [4] = assay: Induction of apoptosis in human A549 cells assessed as necrotic cells at 0.5 uM after 48 hrs by AnnexinV-FITC/PI staining-based flow cytometric analysis (reference value: 0.664%); type: functional
[5] = system: Hepatocyte growth factor receptor (Homo sapiens), P08581 [D1228H]; assay: Inhibition of recombinant human MET A1209G/V1290L/D1246H mutant (974 to end residues) at 1 uM using KKKGQEEEYVFIE as substrate measured after 40 mins in presence of [gamma33P]ATP by scintillation counting method relative to control
[6] = target: Serine/threonine-protein kinase DCLK3 (Homo sapiens) (UniProt Q9C098); assay: Inhibition of recombinant human DCAMKL3 (345 to end residues) at 1 uM using KKLNRTLSFAEPG as substrate measured after 40 mins in presence of [gamma33P]ATP by scintillation counting method relative to control
[7] = target: High affinity nerve growth factor receptor (Homo sapiens) (UniProt P04629); assay: Inhibition of recombinant human TRKA (440 to end residues) at 1 uM using KKKSPGEYVNIEFG as substrate measured after 40 mins in presence of [gamma33P]ATP by scintillation counting method relative to control
[8] = target: Serine/threonine-protein kinase SBK1 (Homo sapiens) (UniProt Q52WX2); assay: Inhibition of recombinant full-length human SBK1 at 1 uM using KKLRRTLSVA as substrate measured after 120 mins in presence of [gamma33P]ATP by scintillation counting method relative to control
Homo sapiens [9] = species on record: Homo sapiens; assay: Inhibition of recombinant full-length human PI3K p110delta/p85alpha N253S mutant at 1 uM using phosphatidylinositol-4, 5-bisphosphate as substrate measured after 40 mins by fluorescence assay relative to control
[10] = target: Serine/threonine-protein kinase Nek11 (Homo sapiens) (UniProt Q8NG66); assay: Inhibition of recombinant full-length human NEK11 at 1 uM using myelin basic protein as substrate measured after 40 mins in presence of [gamma33P]ATP by scintillation counting method relative to control
NCI-H1299 [11] = assay: Antitumour activity against human H1299 cells xenografted in Balb/c mouse assessed as effect on CDK9 level at 20 to 80 mg/kg, po administered for 3 weeks by […] based light microscopic analysis; type: functional, organism-based
In short: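 Tumours came from the H1299 oral-dosing xenograft run for 3 weeks. Formalin-fixed, paraffin-embedded 5-µm sections were deparaffinized and rehydrated. Primary antibodies (CDK9, cyclin T1, p-Rb Ser780, RNAPII CTD Ser5, Oct4) used at 1:100 overnight at 4 °C. Biotinylated secondary for 1 h at room temperature, then ABC-peroxidase/DAB, hematoxylin counterstain and light microscopy.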

[12] = target: Ribosomal protein S6 kinase alpha-3 (Homo sapiens) (UniProt P51812); assay: Inhibition of recombinant full-length human Rsk3 at 1 uM using KKKNRTLSVA as substrate measured after 40 mins in presence of [gamma33P]ATP by scintillation counting method relative to control
In short: (§1)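 Single-point inhibition at 1 µM was measured in the Eurofins KinaseProfiler panel. Values are the mean of two independent experiments.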

[13] = target: Myotonin-protein kinase (Homo sapiens) (UniProt Q09013); assay: Inhibition of recombinant human DMPK (1 to 549 residues) at 1 uM using KKSRGDYMTMQIG as substrate measured after 40 mins in presence of [gamma33P]ATP by scintillation counting method relative to control
[14] = Half life in CD-1 mouse liver microsomes at 2 uM in presence of NADPH measured up to 1 hr by HPLC analysis; type: ADME, Microsome
In short: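 Drug at 2 µM incubated at 37 °C with male liver microsomes at 1 mg/mL, in 0.1 M phosphate buffer pH 7.4 with MgCl2. After 5 min preincubation, reaction started with NADPH. Samples (n=3) taken at 0, 10, 20, 30, 45 and 60 min, quenched with ice-cold acetonitrile, spun, and analysed by HPLC. t1/2 derived from the fitted rate constant k.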

A549 [15] = assay: Induction of apoptosis in human A549 cells assessed as early apoptotic cells at 0.5 uM after 48 hrs by AnnexinV-FITC/PI staining-based flow cytometric analysis (reference value: 2.91%); type: functional
NCI-H1299 [16] = assay: Antitumour activity against human H1299 cells xenografted in Balb/c mouse assessed as tumour weight at 80 mg/kg, po after 21 days by digital caliper method (reference value: 2.17 g); type: functional
In short: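 Female nude mice, 6-8 weeks old, injected subcutaneously with 1×10^6 H1299 cells (100 µL of a 1×10^7/mL suspension in serum-free medium). At 100-120 mm3, randomized into groups of 5. Dosed orally each day for 21 days with drug dissolved in DMSO, or with vehicle. Caliper measurements and body weight taken every other day. Volume = short²×long×0.5. Growth inhibition based on change in volume relative to vehicle. Tumours weighed at the end.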

[17] = system: Angiopoietin-1 receptor (Homo sapiens), Q02763 [Q939H,Q940H]; assay: Inhibition of human Tie2 Q939H/Q940H mutant (771 to end residues) at 1 uM using poly(Glu, Tyr) 4:1 as substrate measured after 40 mins in presence of [gamma33P]ATP by scintillation counting method relative to control; in short: as §1
[18] = target: Death-associated protein kinase 3 (Homo sapiens) (UniProt O43293); assay: Inhibition of recombinant human ZIPK (1 to 290 residues) at 1 uM using KKLNRTLSFAEPG as substrate measured after 40 mins in presence of [gamma33P]ATP by scintillation counting method relative to control; in short: as §1
[19] = target: Serine/threonine-protein kinase ULK3 (Homo sapiens) (UniProt Q6PHR2); assay: Inhibition of recombinant full-length human ULK3 at 1 uM using casein as substrate measured after 40 mins in presence of [gamma33P]ATP by scintillation counting method relative to control
[20] = target: Death-associated protein kinase 2 (Homo sapiens) (UniProt Q9UIK4); assay: Inhibition of recombinant full-length human DAPK2 at 1 uM using calmodulin as substrate measured after 40 mins in presence of [gamma33P]ATP by scintillation counting method relative to control
[21] = target: Ribosomal protein S6 kinase alpha-6 (Homo sapiens) (UniProt Q9UK32); assay: Inhibition of recombinant full-length human Rsk4 at 1 uM using LRRASLG as substrate measured after 40 mins in presence of [gamma33P]ATP by scintillation counting method relative to control

Sequence of Ribosomal protein S6 kinase alpha-3 (Homo sapiens) (P51812 whole entry): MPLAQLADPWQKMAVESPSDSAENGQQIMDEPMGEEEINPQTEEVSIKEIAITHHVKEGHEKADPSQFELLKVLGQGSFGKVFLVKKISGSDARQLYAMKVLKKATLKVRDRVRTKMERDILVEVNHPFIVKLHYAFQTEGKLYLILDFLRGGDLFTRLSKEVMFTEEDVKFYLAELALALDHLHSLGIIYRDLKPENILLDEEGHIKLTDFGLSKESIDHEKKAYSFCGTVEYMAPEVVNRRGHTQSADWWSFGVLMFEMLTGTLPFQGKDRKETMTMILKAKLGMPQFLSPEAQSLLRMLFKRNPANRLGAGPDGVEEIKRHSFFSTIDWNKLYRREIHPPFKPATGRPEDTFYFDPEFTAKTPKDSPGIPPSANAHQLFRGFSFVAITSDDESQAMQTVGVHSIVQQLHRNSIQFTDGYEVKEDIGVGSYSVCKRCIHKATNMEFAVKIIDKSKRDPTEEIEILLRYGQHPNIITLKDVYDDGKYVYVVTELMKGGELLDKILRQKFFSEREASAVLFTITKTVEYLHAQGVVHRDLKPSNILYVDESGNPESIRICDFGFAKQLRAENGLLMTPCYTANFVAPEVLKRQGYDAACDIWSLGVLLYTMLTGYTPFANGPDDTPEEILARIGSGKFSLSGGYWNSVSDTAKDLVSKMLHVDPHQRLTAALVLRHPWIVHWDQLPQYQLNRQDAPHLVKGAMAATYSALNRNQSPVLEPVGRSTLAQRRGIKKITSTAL
Sequence of Serine/threonine-protein kinase DCLK3 (Homo sapiens) (Q9C098 whole entry): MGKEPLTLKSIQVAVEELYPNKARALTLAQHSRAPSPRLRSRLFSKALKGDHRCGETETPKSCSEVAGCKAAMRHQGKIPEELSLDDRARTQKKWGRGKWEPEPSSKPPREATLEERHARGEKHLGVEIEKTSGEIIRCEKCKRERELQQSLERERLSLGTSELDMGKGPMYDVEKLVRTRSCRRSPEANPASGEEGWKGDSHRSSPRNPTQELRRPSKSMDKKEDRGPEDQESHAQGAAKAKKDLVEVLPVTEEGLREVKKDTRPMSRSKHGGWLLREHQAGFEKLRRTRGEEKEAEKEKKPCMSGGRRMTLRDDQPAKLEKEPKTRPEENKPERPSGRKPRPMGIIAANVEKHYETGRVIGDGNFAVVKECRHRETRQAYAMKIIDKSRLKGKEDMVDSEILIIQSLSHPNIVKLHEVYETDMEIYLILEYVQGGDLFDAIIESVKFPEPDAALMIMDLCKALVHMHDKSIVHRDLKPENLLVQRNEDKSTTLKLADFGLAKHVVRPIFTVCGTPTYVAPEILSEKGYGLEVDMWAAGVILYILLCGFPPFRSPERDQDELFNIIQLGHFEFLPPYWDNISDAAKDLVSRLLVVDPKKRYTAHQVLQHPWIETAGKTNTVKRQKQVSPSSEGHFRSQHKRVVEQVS
Sequence of High affinity nerve growth factor receptor (Homo sapiens) (P04629 33-796 limits assumed): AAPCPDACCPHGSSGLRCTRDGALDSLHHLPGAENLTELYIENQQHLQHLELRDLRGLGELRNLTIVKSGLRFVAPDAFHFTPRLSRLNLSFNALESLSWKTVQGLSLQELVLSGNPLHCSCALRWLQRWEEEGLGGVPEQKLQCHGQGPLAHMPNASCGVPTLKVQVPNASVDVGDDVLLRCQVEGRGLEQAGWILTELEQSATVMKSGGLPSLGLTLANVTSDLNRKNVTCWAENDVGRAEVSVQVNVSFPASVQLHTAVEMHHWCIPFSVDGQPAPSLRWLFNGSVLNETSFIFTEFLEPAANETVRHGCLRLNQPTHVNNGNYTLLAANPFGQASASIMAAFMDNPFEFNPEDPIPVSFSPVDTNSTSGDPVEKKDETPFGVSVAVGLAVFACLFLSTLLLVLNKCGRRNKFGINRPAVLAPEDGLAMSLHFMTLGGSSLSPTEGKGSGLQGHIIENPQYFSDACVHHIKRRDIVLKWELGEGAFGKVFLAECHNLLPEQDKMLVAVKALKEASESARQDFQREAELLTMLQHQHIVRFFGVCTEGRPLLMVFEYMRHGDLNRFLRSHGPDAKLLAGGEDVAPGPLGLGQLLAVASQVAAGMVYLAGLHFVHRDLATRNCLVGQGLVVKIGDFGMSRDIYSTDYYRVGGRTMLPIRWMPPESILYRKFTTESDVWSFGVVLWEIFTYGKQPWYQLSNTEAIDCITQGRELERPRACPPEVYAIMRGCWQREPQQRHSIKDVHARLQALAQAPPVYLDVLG
Sequence of Calcium/calmodulin-dependent protein kinase type 1D (Homo sapiens) (Q8IU85 whole entry, looked up): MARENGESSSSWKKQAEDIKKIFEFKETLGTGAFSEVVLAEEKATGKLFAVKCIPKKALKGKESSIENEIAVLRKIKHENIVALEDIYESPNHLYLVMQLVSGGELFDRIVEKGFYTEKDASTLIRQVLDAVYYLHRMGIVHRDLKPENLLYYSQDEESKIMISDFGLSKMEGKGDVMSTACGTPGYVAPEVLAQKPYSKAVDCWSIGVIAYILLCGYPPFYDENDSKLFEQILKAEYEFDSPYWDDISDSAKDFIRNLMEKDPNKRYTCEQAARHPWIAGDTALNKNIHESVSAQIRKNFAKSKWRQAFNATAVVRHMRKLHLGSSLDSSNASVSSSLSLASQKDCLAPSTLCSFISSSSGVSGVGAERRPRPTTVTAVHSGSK
Sequence of Serine/threonine-protein kinase SBK1 (Homo sapiens) (Q52WX2 whole entry): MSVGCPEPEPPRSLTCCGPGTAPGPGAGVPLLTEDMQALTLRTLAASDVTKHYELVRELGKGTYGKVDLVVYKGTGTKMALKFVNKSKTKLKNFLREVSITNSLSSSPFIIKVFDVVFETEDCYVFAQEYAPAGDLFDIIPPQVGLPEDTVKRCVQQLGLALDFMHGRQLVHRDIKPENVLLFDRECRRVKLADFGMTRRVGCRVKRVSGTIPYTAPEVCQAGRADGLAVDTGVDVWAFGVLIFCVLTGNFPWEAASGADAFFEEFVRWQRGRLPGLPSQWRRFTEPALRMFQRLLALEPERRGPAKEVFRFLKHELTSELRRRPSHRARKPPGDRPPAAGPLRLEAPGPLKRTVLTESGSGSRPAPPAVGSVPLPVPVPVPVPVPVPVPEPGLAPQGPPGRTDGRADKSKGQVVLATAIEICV
Sequence of Serine/threonine-protein kinase ULK3 (Homo sapiens) (Q6PHR2 whole entry): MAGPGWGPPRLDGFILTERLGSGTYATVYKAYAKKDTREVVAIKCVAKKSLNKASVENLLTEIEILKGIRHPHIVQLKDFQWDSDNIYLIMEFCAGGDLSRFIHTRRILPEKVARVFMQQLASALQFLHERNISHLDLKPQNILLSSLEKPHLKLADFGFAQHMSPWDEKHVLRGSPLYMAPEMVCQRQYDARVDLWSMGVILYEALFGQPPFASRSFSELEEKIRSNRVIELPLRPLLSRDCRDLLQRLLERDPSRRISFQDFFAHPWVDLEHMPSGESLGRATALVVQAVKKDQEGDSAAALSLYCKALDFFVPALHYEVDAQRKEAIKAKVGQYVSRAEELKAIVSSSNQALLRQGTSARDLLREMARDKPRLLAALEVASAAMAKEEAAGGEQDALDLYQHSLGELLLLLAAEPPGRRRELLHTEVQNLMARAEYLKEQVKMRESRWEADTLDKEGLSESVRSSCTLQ
Sequence of Myotonin-protein kinase (Homo sapiens) (Q09013 whole entry, the tested form may be a part): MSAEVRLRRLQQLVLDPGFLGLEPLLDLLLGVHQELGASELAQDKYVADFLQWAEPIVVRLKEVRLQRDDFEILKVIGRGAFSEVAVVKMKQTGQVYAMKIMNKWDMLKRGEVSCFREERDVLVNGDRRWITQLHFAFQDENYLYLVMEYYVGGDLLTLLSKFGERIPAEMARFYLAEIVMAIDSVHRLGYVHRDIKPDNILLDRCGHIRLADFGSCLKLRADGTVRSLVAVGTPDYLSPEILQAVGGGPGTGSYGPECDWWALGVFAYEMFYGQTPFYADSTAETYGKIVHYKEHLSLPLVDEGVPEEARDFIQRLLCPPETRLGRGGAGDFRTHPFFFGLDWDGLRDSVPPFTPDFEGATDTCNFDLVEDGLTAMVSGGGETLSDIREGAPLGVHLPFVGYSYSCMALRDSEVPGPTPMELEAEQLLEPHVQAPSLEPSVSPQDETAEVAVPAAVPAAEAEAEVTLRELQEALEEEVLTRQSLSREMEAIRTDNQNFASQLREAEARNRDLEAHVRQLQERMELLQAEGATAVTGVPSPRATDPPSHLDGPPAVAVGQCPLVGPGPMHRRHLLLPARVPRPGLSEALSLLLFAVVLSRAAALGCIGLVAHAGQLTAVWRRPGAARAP
Sequence of Serine/threonine-protein kinase PLK1 (Homo sapiens) (P53350 whole entry, the tested form may be a part): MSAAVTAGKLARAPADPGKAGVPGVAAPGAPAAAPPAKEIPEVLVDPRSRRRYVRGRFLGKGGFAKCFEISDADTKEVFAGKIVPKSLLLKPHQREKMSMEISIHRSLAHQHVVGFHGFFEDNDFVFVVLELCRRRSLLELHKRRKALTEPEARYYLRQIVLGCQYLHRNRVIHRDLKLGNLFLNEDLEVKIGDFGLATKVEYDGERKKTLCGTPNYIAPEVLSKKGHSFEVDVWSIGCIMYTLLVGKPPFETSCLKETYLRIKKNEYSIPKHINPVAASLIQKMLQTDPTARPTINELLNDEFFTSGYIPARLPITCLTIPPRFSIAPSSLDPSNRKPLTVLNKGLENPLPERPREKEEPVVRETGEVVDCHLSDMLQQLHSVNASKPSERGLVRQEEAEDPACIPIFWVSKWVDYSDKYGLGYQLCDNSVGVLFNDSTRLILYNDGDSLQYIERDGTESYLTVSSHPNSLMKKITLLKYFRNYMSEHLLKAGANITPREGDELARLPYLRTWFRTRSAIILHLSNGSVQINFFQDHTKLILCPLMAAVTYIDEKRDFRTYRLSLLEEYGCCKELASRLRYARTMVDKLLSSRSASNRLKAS

CN(C)C(=O)c1cc2cnc(Nc3ccc(NC(=O)CCCCCCCN=C=S)cc3)nc2n1C1CCCC1
inhibition [1]: 3% | inhibition [2]: -2% | inhibition (Homo sapiens [3]): 50% | Activity (A549 [4]): 6.11% | inhibition [5]: 74% | inhibition [6]: 9% | inhibition [7]: 77% | inhibition [8]: 88% | inhibition (Homo sapiens [9]): 2% | inhibition [10]: 20% | Activity (NCI-H1299 [11]): inactive | inhibition [12]: 12% | inhibition [13]: 5% | half-life at 2 µM [14]: 23.1 min | Activity (A549 [15]): 1.26% | Activity (NCI-H1299 [16]): 0.18 g | inhibition [17]: 29% | inhibition [18]: 1% | inhibition [19]: 9% | inhibition [20]: -8% | inhibition [21]: 38%
